TRPML3 ag = activates the human TRPML3 channel; 220,000 tested, 0.29% active; activation, % at 3 µM; HEK293 TRPML3-YFP, Fluo-8 calcium fluorescence; 100% = the carbachol control signal; Q8TDD5;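 active = activation above its plate's cutoff, the mean activation of the plate's test wells plus 3 SD, cut at about 12% in these data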
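system = HEK293 cells stably carrying human TRPML3-YFP | doses = one concentration, 3 µM nominal, 0.3% DMSO | timing = dye loading 1 h 37 °C then 30 min ambient, 125 s read | detection = Fluo-8 calcium dye fluorescence, ex 470-495, em 515-575 nm | benchmarks = high control carbachol 87 µM, low control DMSO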
TAAR1 antagonist = human TAAR1 antagonism | Q96RJ0 | 360,000 tested, 1.5% active | CHO RD-HGA16 TAAR1, Fluo-8 calcium fluorescence, antagonist | inhibition, % at 3 µM;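 active = inhibition above a per-plate cutoff, the mean inhibition of test compounds on that plate plus 3 SD, cut at about 49% in these data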
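System: CHO RD-HGA16 cells bearing hTAAR1. Reagent: EC80 β-phenethylamine stimulus. Schedule: seeding 17-24 h prior, 75-min 37 °C, 30-min RT dye loading. Signal: Fluo-8 intracellular calcium dye fluorescence, real-time kinetic reads. Read-out: % inhibition from peak post-agonist over basal fluorescence ratio. Benchmarks: vehicle wells and EC80 agonist wells. Replicates: n of 1.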
LANA-H2B inh = blocks KSHV LANA binding to histone H2A/H2B; cell-free LANA-H2A/H2B peptide, fluorescence polarization; inhibition, % (concentration not given with the values); 320,000 tested, 0.6% active; AID 2629; in the data active = inhibition mostly above about 10%, no sharp cut-off; inactive = mostly below about 6.7%
Target sequence (Q9QR71 whole entry, looked up): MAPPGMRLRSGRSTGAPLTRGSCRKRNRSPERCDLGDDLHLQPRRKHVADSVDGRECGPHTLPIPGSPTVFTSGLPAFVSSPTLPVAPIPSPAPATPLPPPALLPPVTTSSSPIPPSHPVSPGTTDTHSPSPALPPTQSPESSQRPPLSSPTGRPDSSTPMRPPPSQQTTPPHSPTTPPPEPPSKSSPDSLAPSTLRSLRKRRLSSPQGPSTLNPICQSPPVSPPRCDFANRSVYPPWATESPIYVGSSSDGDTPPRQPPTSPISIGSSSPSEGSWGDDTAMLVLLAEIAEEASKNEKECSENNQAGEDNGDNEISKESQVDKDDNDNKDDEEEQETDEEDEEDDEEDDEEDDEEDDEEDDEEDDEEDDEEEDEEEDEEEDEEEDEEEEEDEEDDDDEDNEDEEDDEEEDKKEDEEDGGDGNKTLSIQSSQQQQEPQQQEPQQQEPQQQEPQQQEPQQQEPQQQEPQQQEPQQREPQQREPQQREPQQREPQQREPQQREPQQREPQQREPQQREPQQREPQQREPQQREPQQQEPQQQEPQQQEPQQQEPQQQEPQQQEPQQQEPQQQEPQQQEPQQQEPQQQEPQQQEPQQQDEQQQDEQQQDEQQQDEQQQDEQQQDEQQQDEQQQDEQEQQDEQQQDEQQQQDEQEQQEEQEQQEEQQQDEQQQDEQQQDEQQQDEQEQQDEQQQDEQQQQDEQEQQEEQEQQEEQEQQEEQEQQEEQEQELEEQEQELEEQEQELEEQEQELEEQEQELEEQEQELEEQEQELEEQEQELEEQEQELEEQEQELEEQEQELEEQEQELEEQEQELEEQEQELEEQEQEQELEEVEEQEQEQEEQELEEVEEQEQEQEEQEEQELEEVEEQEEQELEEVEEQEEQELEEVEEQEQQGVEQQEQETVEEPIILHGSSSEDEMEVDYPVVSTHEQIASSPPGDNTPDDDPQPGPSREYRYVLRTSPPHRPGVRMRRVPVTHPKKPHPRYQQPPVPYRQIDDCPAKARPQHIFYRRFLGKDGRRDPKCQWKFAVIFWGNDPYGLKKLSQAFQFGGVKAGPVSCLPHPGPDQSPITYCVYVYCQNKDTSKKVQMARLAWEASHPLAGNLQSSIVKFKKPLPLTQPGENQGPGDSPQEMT
TRPN1 ag = agonists of zebrafish TRPN1 channel | 220,000 tested, 0.18% active | HEK293 zebrafish TRPN1-YFP, Fluo-8 calcium fluorescence; 100% = response to 87 µM carbachol | activation, % at 3 µM;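 active = activation above its plate's cutoff, the mean activation of test wells on that plate plus 3 SD, cut at about 19% in these data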
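Control set: carbachol 87 µM as high control, DMSO as low control; system: HEK293 stable line with zebrafish TRPN1-YFP; read-out: % activation versus carbachol response; detection: intracellular calcium fluorescence with Fluo-8; doses: single test compound dose, 3 µM nominal, 0.3% DMSO; schedule: dye 1 h 37 °C plus 30 min RT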
TAAR1 ag = human TAAR1 agonism. Q96RJ0. CHO RD-HGA16 TAAR1, Fluo-8 calcium fluorescence; vehicle wells 0%, saturating PEA agonist 100%. activation, % at 3 µM. 360,000 tested, 0.99% active;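 active = activation above the mean activation of all test compounds in the run plus 3 SD, cut at about 38% in these data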
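System: CHO RD-HGA16 cells carrying human TAAR1 plus Gα16; Incubation: 17-24 h seeding, 75 min 37 °C dye, 30 min RT; Measured by: Fluo-8 fluorescence, 5 s baseline then 140 s kinetic read; Control set: DMSO and PEA EC100; Replication: single well for each compound.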
GPR7 antagonist = human neuropeptides B/W receptor 1 antagonism; P48145; GPR7-expressing cells, fluorescence antagonist assay; inhibition, % at 4.4 µM; 290,000 tested, 1.1% active; AID 1861; in the data active = inhibition above about 16%, passing the limit was not always enough;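 also: cells stimulated with the agonist NPW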
TAAR1 ag confirm = human TAAR1 agonism, confirmed | 2,400 tested, 82% active | AID 651783 | activation, % at 3 µM | shares compounds with TAAR1 ag | CHO RD-HGA16 TAAR1, Fluo-8 calcium fluorescence; scaled: DMSO 0%, maximal phenethylamine 100%;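 active = activation above a cutoff set at the run's mean compound activation plus 3 SD, cut at about 39% in these data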
Ga16 nonsel ag = nonselective agonism, TAAR1 counter-screen. shares compounds with TAAR1 ag. CHO-Ga16 parental, Fluo-8 calcium fluorescence; normalized to maximal ATP response, DMSO zero. activation, % at 3 µM. 2,400 tested, 50% active. AID 651787;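 active = activation above the run cutoff, the mean activation over all tested wells plus 3 SD, cut at about 12% in these data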
TAAR1 desensitize = counter-screen for human TAAR1 agonists: agonists that desensitize TAAR1. shares compounds with TAAR1 ag. CHO RD-HGA16 hTAAR1, Fluo-8 calcium, beta-PEA response inhibition. inhibition, % at 3 µM. 2,400 tested, 46% active. AID 651951;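 active = inhibition above the run cutoff, the mean inhibition of all test compounds plus 3 SD, cut at about 49% in these data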;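 also: beta-PEA stimulus applied at its EC80; loss of beta-PEA calcium signal after compound pretreatment read as receptor desensitization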
Ga16 antag count = counter-screen for TAAR1 agonists: nonselective Ga16 antagonists; shares compounds with TAAR1 ag; CHO-Ga16 ATP-induced calcium, Fluo-8 fluorescence; 2,400 tested, 39% active; AID 651952; inhibition, % at 3 µM;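 active = inhibition above the plate's mean compound inhibition plus 3 SD, computed per plate, cut at about 22% in these data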
A number is an active result. Shown are actives, neighbours in structure and some others; about 3.4% of the full set was active somewhere.

Screening N#Cc1nc(-c2cccs2)oc1NCCc1ccccc1 returned TRPML3 ag inactive, TAAR1 antagonist inactive, LANA-H2B inh inactive, TRPN1 ag inactive, TAAR1 ag 51, GPR7 antagonist inactive, TAAR1 ag confirm 49, Ga16 nonsel ag inactive, TAAR1 desensitize inactive and Ga16 antag count inactive.
For O=C1C(Cl)=C(Nc2ccccc2)C(=O)c2ccccc21 the results were TRPML3 ag inactive, TAAR1 antagonist inactive, LANA-H2B inh inactive, TRPN1 ag inactive, TAAR1 ag inactive and GPR7 antagonist inactive.
`CC(=O)N1CCN(C(=O)CCNS(=O)(=O)c2ccc(Br)cc2)CC1` gave TAAR1 antagonist inactive, LANA-H2B inh inactive and TAAR1 ag inactive.
Screening Cc1ccc(OCC(=O)NNC(=S)NC(=O)C2CC2)c(C)c1 returned TAAR1 antagonist inactive, LANA-H2B inh inactive, TAAR1 ag 48.9, GPR7 antagonist inactive, TAAR1 ag confirm 48.0, Ga16 nonsel ag 49.6, TAAR1 desensitize inactive and Ga16 antag count 39.3.
For CCNC(=S)N1CCN(c2nc(-c3cccc(OC)c3)cs2)CC1 the results were TAAR1 antagonist inactive, LANA-H2B inh inactive, TAAR1 ag inactive and GPR7 antagonist inactive.
`Cc1sc2nc(-c3ccc(Br)cc3)oc(=O)c2c1C` gave LANA-H2B inh inactive and GPR7 antagonist inactive.
For CN(Cc1ccccc1)C(=O)COC(=O)c1ccc[nH]c1=O the results were TAAR1 antagonist inactive, LANA-H2B inh inactive and TAAR1 ag inactive.
Screening C[C@H](c1ccccc1)N1C[C@@H](COCc2ccccc2)Oc2cccc(Oc3ccc(F)cc3)c2S1(=O)=O returned TAAR1 antagonist inactive and TAAR1 ag inactive.
For C=CCNC(=O)c1cccc2c1C(=O)c1ccc(N3CCOCC3)cc1S2(=O)=O the results were TAAR1 antagonist inactive, LANA-H2B inh inactive and TAAR1 ag inactive.
O=C(O)c1ccccc1C(=O)NCC(O)c1ccccc1 (centres undefined) was read as TRPML3 ag inactive, TAAR1 antagonist inactive, LANA-H2B inh inactive, TRPN1 ag inactive, TAAR1 ag 71.6, GPR7 antagonist inactive, TAAR1 ag confirm 95.9, Ga16 nonsel ag inactive, TAAR1 desensitize 62.4 and Ga16 antag count inactive.
Screening COCCOc1cc(NCc2ccccc2)c2ncn(C(C)C)c2c1 returned TAAR1 antagonist inactive, LANA-H2B inh inactive and TAAR1 ag inactive.
For O=C(NCc1ccco1)c1cc(-c2ccc(F)cc2)on1 the results were TRPML3 ag inactive, TAAR1 antagonist inactive, LANA-H2B inh inactive, TRPN1 ag inactive, TAAR1 ag 49.3, GPR7 antagonist inactive, TAAR1 ag confirm inactive, Ga16 nonsel ag inactive, TAAR1 desensitize inactive and Ga16 antag count inactive.
For C=CCN1[C@@H](C)[C@H](c2ccccc2)Oc2cccc(NCCc3ccccc3)c2S1(=O)=O the results were TAAR1 antagonist inactive, TAAR1 ag 97, TAAR1 ag confirm 72, Ga16 nonsel ag inactive, TAAR1 desensitize inactive and Ga16 antag count inactive.
For Cc1cc(C)c2c(c1)/C(=N/NC(=O)c1ccc(O)cc1)CCC2 the results were TRPML3 ag inactive, TAAR1 antagonist inactive, LANA-H2B inh inactive, TRPN1 ag inactive, TAAR1 ag inactive and GPR7 antagonist inactive.
Screening O=S(=O)(Nc1ccc(S(=O)(=O)N2CCCC2)cc1)c1ccc(F)cc1 returned TAAR1 antagonist inactive, LANA-H2B inh inactive, TAAR1 ag inactive and GPR7 antagonist inactive.
`O=C(O)CC(NC(=O)C1c2ccccc2Oc2ccccc21)c1ccc(OC2CCCC2)cc1` (centres undefined) gave TRPML3 ag inactive, TAAR1 antagonist inactive, LANA-H2B inh inactive, TRPN1 ag inactive, TAAR1 ag 58, GPR7 antagonist inactive, TAAR1 ag confirm 83, Ga16 nonsel ag 49, TAAR1 desensitize inactive and Ga16 antag count inactive.
`N#Cc1ccccc1NC(=O)CC1c2ccccc2Oc2ccccc21` gave TRPML3 ag inactive, TAAR1 antagonist 81, LANA-H2B inh inactive, TRPN1 ag inactive, TAAR1 ag 67, GPR7 antagonist inactive, TAAR1 ag confirm 106, Ga16 nonsel ag 52, TAAR1 desensitize 100 and Ga16 antag count 58.
Screening CC1Cc2ccccc2N1C(=O)CN1CCc2ccccc2C1 (centres undefined) returned TRPML3 ag inactive, TAAR1 antagonist inactive, LANA-H2B inh inactive, TRPN1 ag inactive, TAAR1 ag 71.7, GPR7 antagonist inactive, TAAR1 ag confirm 76.7, Ga16 nonsel ag inactive, TAAR1 desensitize inactive and Ga16 antag count inactive.
Screening COc1ccccc1NC(=O)N(C)C[C@H]1OCc2cnnn2CCCC(=O)N([C@H](C)CO)C[C@@H]1C returned TAAR1 antagonist inactive and TAAR1 ag inactive.
`Clc1ccc2c(NCc3cccs3)ncnc2c1` gave TAAR1 antagonist inactive, LANA-H2B inh inactive, TAAR1 ag inactive and GPR7 antagonist inactive.
Screening COC(=O)c1cc2c(c3c4cc(F)ccc4n(S(=O)(=O)c4ccccc4)c13)C(=O)N(Cc1ccccc1)C2 returned TAAR1 antagonist inactive and TAAR1 ag inactive.
Screening CCCCCCCCCCCCC/C=C/[C@@H](O)[C@@H](N)CO returned TAAR1 antagonist inactive, LANA-H2B inh inactive, TAAR1 ag 38.7, TAAR1 ag confirm 82.7, Ga16 nonsel ag 65.4, TAAR1 desensitize inactive and Ga16 antag count 23.1.
Cc1ccc(OC(=O)c2ccc(Br)o2)cc1 was read as TRPML3 ag inactive, TAAR1 antagonist 60.4, LANA-H2B inh inactive, TRPN1 ag inactive, TAAR1 ag 87.2, GPR7 antagonist inactive, TAAR1 ag confirm 51.1, Ga16 nonsel ag 79.3, TAAR1 desensitize inactive and Ga16 antag count 51.1.
`Cc1cc(C)c(OCCCCNCc2ccccc2)c(Cl)c1` gave TRPML3 ag inactive, TAAR1 antagonist inactive, LANA-H2B inh inactive, TRPN1 ag inactive, TAAR1 ag 48.0, GPR7 antagonist inactive, TAAR1 ag confirm 48.0, Ga16 nonsel ag 21.7, TAAR1 desensitize inactive and Ga16 antag count 23.9.
